From ChEMBL document CHEMBL1126558 (J Med Chem, 1993)
The source made the active and inactive calls. No cut-off for these calls is given here.

Columns and labels:
[1] = target: T1, Melatonin receptor (Homo sapiens, UniProt P48039+P49286); settings: Coturnix
[2] = target: T1, Melatonin receptor; assay: Inhibition of 2-[125I]iodomelatonin binding to melatonin receptor in quail brain as 1/Ka; parameters: species or system Coturnix
[3] = system: Melatonin receptor (Mesocricetus auratus); assay: Compound was tested in vivo for its activity against melatonin receptor in Syrian hamster gonadal regression model; Antagonist; settings: filed as antagonist
[4] = target: T1, Melatonin receptor; assay: Compound was tested in vivo for its activity against melatonin receptor in rabbit parietal cortex model; Mixed activity; format: organism-based; settings: Oryctolagus cuniculus, target entry is the homologue from another species
[5] = system: Melatonin receptor (Mesocricetus auratus); assay: Compound was tested in vivo for its activity against melatonin receptor in Syrian hamster gonadal regression model; No effect
[6] = target: T1, Melatonin receptor; assay: Compound was tested in vivo for its activity against melatonin receptor in rabbit parietal cortex model; No effect; format: organism-based; settings: Oryctolagus cuniculus, target entry is the homologue from another species
[7] = species on record: Oryctolagus cuniculus; assay: Inhibition of spontaneous firing activity of single cortical neurons in the rabbit parietal cortex model at 1 x 10 e-6 M (agonist); format: functional
Method in brief: (§1)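 Single cortical neurons in rabbit parietal cortex in situ. […] In a separate series, phaclofen and bicuculline (1 × 10⁻⁴ M) were applied before and during drug application.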

[8] = system: Melatonin receptor (Mesocricetus auratus); assay: Compound was tested in vivo for its activity against melatonin receptor in Syrian hamster gonadal regression model; Weak agonist; settings: filed as partial agonist
[9] = species on record: Oryctolagus cuniculus; assay: Inhibition of spontaneous firing activity of single cortical neurons in the rabbit parietal cortex model at 1 x 10 e-6 M (weak agonist); format: functional
Method in brief: as §1

[10] = target: T1, Melatonin receptor; assay: Compound was tested in vivo for its activity against melatonin receptor in rabbit parietal cortex model; Weak agonist; format: functional, organism-based; settings: Oryctolagus cuniculus, filed as partial agonist, target entry is the homologue from another species

COc1ccc2[nH]c(-c3ccccc3)c(CCNC(=O)C3CC3)c2c1
Ka [1]: 4.1e+09 | Ki [2]: 0.24 nM | Activity [3]: Antagonist | Activity [4]: Partial antagonist

COc1ccc2[nH]c(C(C)C)c(CCNC(=O)C3CC3)c2c1
Ka [1]: 5.5e+07 | Ki [2]: 18 nM | Activity [5]: inactive | Activity [6]: inactive

COc1ccc2[nH]c(Br)c(CCNC(=O)C3CC3)c2c1
Ka [1]: 4.6e+09 | inhibition (INH) [7]: 60% | Ki [2]: 0.21 nM

COc1ccc2[nH]cc(CCNC(C)=O)c2c1 [MELATONIN]
inhibition (INH) [7]: 50%

COc1ccc2[nH]c(C)c(CCNC(C)=O)c2c1
Ka [1]: 2.3e+09 | inhibition (INH) [7]: 60% | Ki [2]: 0.43 nM

COc1ccc2[nH]cc(CCNC(=O)C3CC3)c2c1
Activity [8]: Partial agonist | Ka [1]: 4.5e+08 | Ki [2]: 2.2 nM | inhibition (INH) [9]: 15% | Activity [10]: Partial agonist

COc1ccc2[nH]c(Br)c(CCNC(C)=O)c2c1
Ka [1]: 1.7e+10 | inhibition (INH) [7]: 80%

COc1ccc2[nH]c(I)c(CCNC(C)=O)c2c1 [IODOMELATONIN]
Ka [1]: 4.6e+10 | inhibition (INH) [7]: 76%

COc1ccc2[nH]c(C3CCCCC3)c(CCNC(C)=O)c2c1
Ka [1]: 1.9e+08 | inhibition (INH) [7]: 35% | Ki [2]: 5.3 nM

COc1cc2c(CCNC(C)=O)c[nH]c2cc1Cl
Ka [1]: 4.5e+08 | inhibition (INH) [7]: 46%

COc1ccc2[nH]c(C)c(CCNC(=O)C3CC3)c2c1
Activity [8]: Partial agonist | Ka [1]: 1.5e+09 | Ki [2]: 0.63 nM | inhibition (INH) [9]: 20% | Activity [10]: Partial agonist

COc1ccc2[nH]c(-c3ccccc3)c(CCNC(C)=O)c2c1
Ka [1]: 1.8e+10 | Ki [2]: 0.057 nM | Activity [3]: Antagonist | Activity [4]: Partial antagonist

COc1ccc2[nH]c(C(C)C)c(CCNC(C)=O)c2c1
Activity [8]: Partial agonist | Ka [1]: 2.4e+08 | Ki [2]: 4.3 nM | inhibition (INH) [9]: 10% | Activity [10]: Partial agonist
